Data published in the RNAGym collection of RNA variant scans (doi:10.1126/science.aae0568).
Fewer inactive variants are shown than the library holds.

B1: tRNA (parent)
chain: GUUCCGUUGGCGUAAUGGUAACGCGUCUCCCUCCUAAGGAGAAGACUGCGGGUUCGAGUCCCGUACGGAACG

Variants of: B1
Test: yeast fitness relative to wild type (ratio to wild type); higher = fitter; tRNA-Arg(CCU), competitive growth, 37 C, YPD
Outline: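 Variants of the tRNA-Arg(CCU) gene, chemically synthesised with a 3% per-site mutation rate at 69 sites, were placed at the native genomic locus in Saccharomyces cerevisiae. The pooled strains were competed in YPD at 37°C for 24 hours in six parallel replicates. Gene amplicons from the start population and from each end population were read by 100-nucleotide paired-end sequencing. Darwinian fitness relative to wild type came from changes in genotype frequencies; genotypes needed ≥ 100 starting reads, and estimates < 0.5 were set to 0.5.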

| Variant | yeast fitness |
| --- | --- |
| GUUCCGUUGGCGUAAUGGUAACGCGUCUCCCUCCUAAGGAGAAGACUGCGGGUUCUGGUCCCGUACGUAACG | ≤ 0.5 |
| GUUCCGUUGGCGUAAUGGUAACGCGUCUCCCUCCUAAGGAGAAGACUGCGGGUUCCUGUCCCGUACGGAACG | 0.562 |
| GUUCCGUUGGCGUAAUGGUAACGCGUCUCCCUCCUAAGGAGAAGACUGCGGGUUCGCGUCCAGUCCGGAACG | ≤ 0.5 |
| GUUCCGUUGGCGUAAUGGUAACGCGUCUCCCUCCUAAGGAGAAGACUGCGGGUUCCAGUCCUGUACGGAUCG | 0.598 |
| GUUCCGUUGGCGUAAUGGUAACGCGUCUCCCUCCUAAGGAGAAGACUGCGGGUUCAAGUCCCGUACAGAACG | 0.901 |
| GUUCCGUUGGCGUAAUGGUAACGCGUCUCCCUCCUAAGGAGAAGACUGCGGGUUCAAGUCCCGUACCGAACG | 0.812 |
| GUUCCGUUGGCGUAAUGGUAACGCGUCUCCCUCCUAAGGAGAAGACUGCGGGUUCCAGUCCCGUACAGAACG | 0.592 |
| GUUCCGUUGGCGUAAUGGUAACGCGUCUCCCUCCUAAGGAGAAGACUGCGGGUUCCAGUCCCGUACUGAACG | 0.524 |
| GUUCCGUUGGCGUAAUGGUAACGCGUCUCCCUCCUAAGGAGAAGACUGCGGGUUCCAGUCCCGUACAGACCG | 0.527 |
| GUUCCGUUGGCGUAAUGGUAACGCGUCUCCCUCCUAAGGAGAAGACUGCGGGUUCCAGUCCCGUACGCAACG | 0.716 |
| GUUCCGUUGGCGUAAUGGUAACGCGUCUCCCUCCUAAGGAGAAGACUGCGGGUUCCAGUCCCGUACGGUACG | 0.671 |
| GUUCCGUUGGCGUAAUGGUAACGCGUCUCCCUCCUAAGGAGAAGACUGCGGGUUCCAGUCCCGUGCGGAACG | 0.606 |
| GUUCCGUUGGCGUAAUGGUAACGCGUCUCCCUCCUAAGGAGAAGACUGCGGGUUCCAGACCCGUGCGGAACG | 0.571 |
| GUUCCGUUGGCGUAAUGGUAACGCGUCUCCCUCCUAAGGAGAAGACUGCGGGUUCGCGUCUCGUAUGGCACG | ≤ 0.5 |
| GUUCCGUUGGCGUAAUGGUAACGCGUCUCCCUCCUAAGGAGAAGACUGCGGGUUCCAGGCCCGUACGGAACG | 0.693 |
| GUUCCGUUGGCGUAAUGGUAACGCGUCUCCCUCCUAAGGAGAAGACUGCGGGUUCCAGCCCCGUACGGAACG | 0.607 |
| GUUCCGUUGGCGUAAUGGUAACGCGUCUCCCUCCUAAGGAGAAGACUGCGGGUUCAAGUCCCGCACGGAACG | 1.01 |
| GUUCCGUUGGCGUAAUGGUAACGCGUCUCCCUCCUAAGGAGAAGACUGCGGGUUCGCGUCCCGUACGGACCG | 0.676 |
| GUUCCGUUGGCGUAAUGGUAACGCGUCUCCCUCCUAAGGAGAAGACUGCGGGUUCGCGUCCCGUACGGAUCG | 0.679 |

| Variant | yeast fitness |
| --- | --- |
| GUUCCGUUGGCGUAAUGGUAACGCGUCUCCCUCCUAAGGAGAAGACUGCGGGUUCAAGUCCCCUACGGAACG | 0.818 |
| GUUCCGUUGGCGUAAUGGUAACGCGUCUCCCUCCUAAGGAGAAGACUGCGGGUUCGCGUCUCGUACGGAUCG | ≤ 0.5 |
| GUUCCGUUGGCGUAAUGGUAACGCGUCUCCCUCCUAAGGAGAAGACUGCGGGUUCUAGGCCCGUACGGAGCG | ≤ 0.5 |
| GUUCCGUUGGCGUAAUGGUAACGCGUCUCCCUCCUAAGGAGAAGACUGCGGGUUCGCGUCCCGUACGGUACG | 0.605 |
| GUUCCGUUGGCGUAAUGGUAACGCGUCUCCCUCCUAAGGAGAAGACUGCGGGUUCCCGUCCCGUACGGAGCG | 0.594 |
| GUUCCGUUGGCGUAAUGGUAACGCGUCUCCCUCCUAAGGAGAAGACUGCGGGUUCAAGUCCCGUACAGCACG | 0.797 |
| GUUCCGUUGGCGUAAUGGUAACGCGUCUCCCUCCUAAGGAGAAGACUGCGGGUUCAAGGCCCGUACGGAACG | 0.762 |
| GUUCCGUUGGCGUAAUGGUAACGCGUCUCCCUCCUAAGGAGAAGACUGCGGGUUCCAGUCCCGUAAGGAACG | 0.567 |
| GUUCCGUUGGCGUAAUGGUAACGCGUCUCCCUCCUAAGGAGAAGACUGCGGGUUCCAGUCCCGUAUGGAACG | 0.699 |
| GUUCCGUUGGCGUAAUGGUAACGCGUCUCCCUCCUAAGGAGAAGACUGCGGGUUCCAGUCCCGUACGGACCG | 0.813 |
| GUUCCGUUGGCGUAAUGGUAACGCGUCUCCCUCCUAAGGAGAAGACUGCGGGUUCGCGUCCCGUUGGGAACG | ≤ 0.5 |
| GUUCCGUUGGCGUAAUGGUAACGCGUCUCCCUCCUAAGGAGAAGACUGCGGGUUCCAGUCCAGUACGGAACG | 0.563 |
| GUUCCGUUGGCGUAAUGGUAACGCGUCUCCCUCCUAAGGAGAAGACUGCGGGUUCGCGUCACGUACAGAACG | 0.56 |
| GUUCCGUUGGCGUAAUGGUAACGCGUCUCCCUCCUAAGGAGAAGACUGCGGGUUCCGGUCGCGUAUGGGACG | ≤ 0.5 |
| GUUCCGUUGGCGUAAUGGUAACGCGUCUCCCUCCUAAGGAGAAGACUGCGGGUUCGCGUCUCGUACGGAACG | 0.656 |
| GUUCCGUUGGCGUAAUGGUAACGCGUCUCCCUCCUAAGGAGAAGACUGCGGGUUCCGGUCCCGUACGUAACG | ≤ 0.5 |
| GUUCCGUUGGCGUAAUGGUAACGCGUCUCCCUCCUAAGGAGAAGACUGCGGGUUCCGGUCCCGUACGGCACG | ≤ 0.5 |
| GUUCCGUUGGCGUAAUGGUAACGCGUCUCCCUCCUAAGGAGAAGACUGCGGGUUCCAGUCACGUACGGAACG | ≤ 0.5 |
| GUUCCGUUGGCGUAAUGGUAACGCGUCUCCCUCCUAAGGAGAAGACUGCGGGUUCGCGUCCCGUCCGGAACG | 0.594 |
